Measurements of several laboratories.
Lines come from different studies, so protocols differ.
EGFR L858R: Epidermal growth factor receptor (EGFR, Homo sapiens, UniProt P00533, L858R)

| Compound | target | observed | action | technique | concentration | quantity | value |
| --- | --- | --- | --- | --- | --- | --- | --- |
| CO[C@@H]1[C@H](N(C)C(=O)c2ccccc2)C[C@H]2O[C@]1(C)n1c3ccccc3c3c4c(c5c6ccccc6n2c5c31)C(=O)NC4 | Epidermal growth factor receptor (EGFR, Homo sapiens, UniProt P00533, A750P/del747-749) | enzyme activity | inhibitor |  | 1 µM | inhibition | 74% |
| COc1ccc2oc(-c3ccc4nc(N)oc4c3)c/c(=N\c3ccccc3NC(=O)CCN)c2c1 | EGFR L858R | binding |  |  | 1 µM | remaining binding | 92% |
| C=CC(=O)N1CCC([C@@H]2CCNc3c(C(N)=O)c(-c4ccc(Oc5ccccc5)cc4)nn32)CC1 | Epidermal growth factor receptor (EGFR, Homo sapiens, UniProt P00533, G719C) | cell-free assay |  |  | 1 µM | inhibition | 92% |
| CN1CCN(C(=O)c2ccc(NC(=O)Nc3ccc(N(C)c4ccnc(Nc5ccc(CS(C)(=O)=O)cc5)n4)cc3)cc2)CC1 | EGFR L858R | binding |  |  | 1 µM | remaining binding | 92% |
| C1=C/COCc2cc(ccc2OCCN2CCCC2)Nc2nccc(n2)-c2cccc(c2)COC/1 | EGFR L858R | binding |  |  | 0.1 µM | remaining binding | 71% |
| Cc1ccc(NC(=O)c2ccnc(C(F)(F)F)c2)cc1-c1cc(OCCO)nc(N2CCOCC2)c1 | Epidermal growth factor receptor (EGFR, Homo sapiens, UniProt P00533, L861Q) | binding |  |  | 1 µM | remaining binding | 92% |
| CCCCC(=O)Nc1ccc(-c2ccc3ncn(CCC)c(=O)c3c2)cn1 | Epidermal growth factor receptor (EGFR, Homo sapiens, UniProt P00533, G719S) | binding |  | competition with immobilised ligand | 0.5 µM | remaining binding | 100% |
| COc1ccc2[nH]c3c4[nH]c5ccc(OC)cc5c4c4c(c3c2c1)C(=O)NC4=O | Epidermal growth factor receptor (EGFR, Homo sapiens, UniProt P00533, T790M) | binding |  |  | 1 µM | remaining binding | 45% |
| CC#CC(=O)N1CCC[C@H]1c1nc(-c2ccc(C(=O)Nc3ccccn3)cc2)c2c(N)nccn12 | Epidermal growth factor receptor (EGFR, Homo sapiens, UniProt P00533, L858R/T790M) | enzyme activity | inhibitor |  | 1 µM | inhibition | 2% |
